Converted amounts (≈) assume the structure as drawn. The source made the active and inactive calls. The calls are words filed in the database; no cut-off is given here.

Results on 10 compounds are retold here after ChEMBL document CHEMBL5104229, “Novel tetrahydropyrimidinyl-substituted benzimidazoles and benzothiazoles: synthesis, antibacterial activity, DNA interactions and ADME profiling” (RSC Med Chem, 2022).

In data set [1] the test system is Staphylococcus aureus. Description: Antibacterial activity against Staphylococcus aureus ATCC 29213 incubated assessed as inhibition of bacterial growth for 20 to 22 hrs by broth microdilution method. Conditions: time 20-22 hrs. In kind it is functional. Summed up: (§1)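 Broth microdilution per CLSI in cation-adjusted Mueller–Hinton broth, twofold dilutions over […]. Inoculum by direct colony suspension, 5 × 10^4 CFU per well. E. coli and S. aureus grown on MHA; E. faecalis, M. catarrhalis and streptococci on MHA with 5% sheep blood; streptococcal broth supplemented with 5% horse serum. MIC read visually after 20–22 h at 37 °C, ambient air.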
(Dilution methods test growth across graded concentrations, often in twofold steps.)

Data set [2] has as its system Enterococcus faecalis. Description: Antibacterial activity against Enterococcus faecalis ATCC29212 assessed as inhibition of bacterial growth incubated for 20 to 22 hrs by broth microdilution method. Conditions: time 20-22 hrs. In kind it is functional. In outline: as §1
The test system of data set [3] is Moraxella catarrhalis. Description: Antibacterial activity against Moraxella catarrhalis ATCC 23246 assessed as inhibition of bacterial growth incubated for 20 to 22 hrs by broth microdilution method. In kind it is functional. Conditions: time 20-22 hrs. Summed up: as §1
Data set [4] concerns Escherichia coli. In words: Antibacterial activity against hypersensitive AcrAB deficient Escherichia coli assessed as inhibition of bacterial growth incubated for 20 to 22 hrs by broth microdilution method. In kind it is functional. As to conditions: time 20-22 hrs. In outline: as §1
Data set [5] has as its system Streptococcus pneumoniae. Description: Antibacterial activity against Macrolide sensitive Streptococcus pneumoniae clinical isolate B0652 assessed as inhibition of bacterial growth incubated for 20 to 22 hrs by broth microdilution method. In kind it is functional. As to conditions: time 20-22 hrs. Summed up:
(§2)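 CLSI broth microdilution MIC in cation-adjusted Mueller Hinton broth supplemented with 5% horse serum for streptococci. Twofold dilutions across a 128–0.25 range. Strains grown on MHA with 5% sheep blood; inoculum by direct colony suspension, 5 × 10^4 CFU per well. Read visually after 20–22 h at 37 °C in ambient air; azithromycin and ampicillin as reference antibiotics.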

For data set [6], the system named is Streptococcus pneumoniae. In words: Antibacterial activity against Macrolide resistant Streptococcus pneumoniae clinical isolate B0326 assessed as inhibition of bacterial growth incubated for 20 to 22 hrs by broth microdilution method. In kind it is functional. As to conditions: time 20-22 hrs. In outline:
as §2

For data set [7], the system named is Streptococcus pyogenes. In words: Antibacterial activity against Macrolide sensitive Streptococcus pyogenes clinical isolate B0542 assessed as inhibition of bacterial growth incubated for 20 to 22 hrs by broth microdilution method. In kind it is functional. Conditions: time 20-22 hrs. Summed up: as §1
Data set [8] concerns Streptococcus pyogenes. In words: Antibacterial activity against Macrolide resistant Streptococcus pyogenes clinical isolate B0545 assessed as inhibition of bacterial growth incubated for 20 to 22 hrs by broth microdilution method. It counts as functional. Conditions: time 20-22 hrs. Summed up:
as §2

Data set [9] can be described thus: Cytotoxicity against human HepG2 cells assessed as reduction in cell viability incubated overnight by MTT assay. It counts as toxicity, cell-based. On the technique in general: Tetrazolium dyes change colour on reduction, which living cells bring about.
The test system of data set [10] is Calf thymus DNA. In words: Binding affinity to calf thymus double stranded DNA assessed as stabilization of DNA by measuring change in melting temperature at pH 7 by UV/Vis-spectrophotometry. Conditions: Bos taurus. It counts as nucleic-acid assay. In outline:
(§3)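 Thermal denaturation in sodium cacodylate buffer, pH 7.0, I = 0.05 mol dm−3, compound/polynucleotide ratio r = 0.3. Absorbance at 260 nm followed versus temperature, ligand absorbance subtracted, scale normalized. Tm from first-derivative maximum, checked by tangent method. ΔTm = Tm(complex) − Tm(free nucleic acid), mean of at least two runs, error ±0.5 °C. ctDNA sonicated and filtered.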

Data set [11] has as its system AT rich DNA. Description: Binding affinity to double stranded [poly(dA-dT)2] DNA (unknown origin) assessed as stabilization of DNA by measuring change in melting temperature at pH 7 by UV/Vis-spectrophotometry. In kind it is nucleic-acid assay. Conditions: Homo sapiens. Summed up: as §3
The subject of data set [12] is Calf thymus DNA. In words: Binding affinity to calf thymus double stranded DNA minor groove assessed as assessed as effect on CD spectrum at pH 7 by CD spectroscopy. It counts as nucleic-acid assay. Conditions: Bos taurus. In outline: (§4)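 CD titration at 25 °C, sodium cacodylate buffer pH 7, I = 0.05 mol dm−3: portions of compound stock (1 × 10−3 mol dm−3 in water, or DMSO for one compound) added to polynucleotide, e.g. poly(dAdT)2 at 2.0 × 10−5 mol dm−3. Scan 500–220 nm, 200 nm min−1, 3 accumulations. Polynucleotide concentration as phosphate.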

The test system of data set [13] is AT rich DNA. In words: Binding affinity to double stranded [poly(dA-dT)2] DNA (unknown origin) minor groove assessed as effect on CD spectrum at pH 7 by CD spectroscopy. In kind it is nucleic-acid assay. Summed up: as §4
The subject of data set [14] is AT rich DNA. Description: Binding affinity to double stranded [poly(dA-dT)2] DNA (unknown origin) assessed as binding constant at pH 7 by fluorescence spectroscopy. As to conditions: Homo sapiens. It counts as nucleic-acid assay. Summed up: (§5)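 Fluorimetric titration at 25 °C, sodium cacodylate buffer pH 7.0, I = 0.05 mol dm−3: polynucleotide portions added to compound (e.g. 1 × 10−6 mol dm−3). Excitation ≥ 300 nm to avoid inner filter effect. Data fitted by Scatchard equation, recalculated at fixed n = 0.2 [bound compound]/[polynucleotide]; I/I0 is the calculated complex fluorescence over starting compound fluorescence.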

Data set [15] relates to AT rich DNA. Description: Binding affinity to double stranded [poly(dA-dT)2] DNA (unknown origin) assessed as change in fluorescence intensity at pH 7 by fluorescence spectroscopy relative to control. It counts as nucleic-acid assay. Conditions: Homo sapiens. In outline: as §5

`Cl.c1cc(-c2nc3ccc(C4=NCCCN4)cc3s2)ccc1OCc1c[nH]nn1`: the MIC (in general, the least concentration at which growth counts as inhibited) in data set [1] was greater than 128 µg/mL; in data set [2] it was greater than 128 µg/mL; in data set [3], 32 µg/mL; in data set [4], greater than 128 µg/mL.
Turning to `CC[C@H]1OC(=O)[C@H](C)[C@@H](O[C@H]2C[C@@](C)(OC)[C@@H](O)[C@H](C)O2)[C@H](C)[C@@H](O[C@@H]2O[C@H](C)C[C@H](N(C)C)[C@H]2O)[C@](C)(O)C[C@@H](C)CN(C)[C@H](C)[C@@H](O)[C@]1(C)O` [AZITHROMYCIN], the MIC is 2 µg/mL (≈ 2.67 µM) in data set [1]; 0.125 µg/mL (≈ 0.167 µM) in [2]; 8 µg/mL (≈ 10.7 µM) in data set [3]; 0.5 µg/mL (≈ 0.668 µM) in [4]; 0.125 µg/mL (≈ 0.167 µM) in data set [5]; 16 µg/mL (≈ 21.4 µM) in data set [6]. Further, the MIC in data set [7] is 0.125 µg/mL (≈ 0.167 µM); in data set [8] it was 8 µg/mL (≈ 10.7 µM).
Regarding `Cl.Fc1cc(-c2nc3ccc(C4=NCCCN4)cc3s2)ccc1OCc1c[nH]nn1`, the MIC in data set [1] is 128 µg/mL; in data set [2], greater than 128 µg/mL; in data set [3], greater than 128 µg/mL; in [4] it was greater than 128 µg/mL.
As for `COc1cc(-c2nc3ccc(C4=NCCCN4)cc3s2)ccc1OCc1cn(Cc2ccccc2)nn1.Cl`, the MIC in data set [1] was greater than 128 µg/mL; in data set [2], 128 µg/mL; in data set [3], 16 µg/mL; in data set [4] it was 64 µg/mL.
With `COc1cc(-c2nc3ccc(C4=NCCCN4)cc3s2)ccc1OCc1ccccn1.Cl`, the MIC in data set [1] is greater than 128 µg/mL; in [2] it was greater than 128 µg/mL; in data set [3] it was 32 µg/mL; in data set [4] it was 128 µg/mL.
As for `CC1(C)S[C@@H]2[C@H](NC(=O)[C@H](N)c3ccccc3)C(=O)N2[C@H]1C(=O)O` [AMPICILLIN], the MIC in [5], in data set [6], in data set [7] and in data set [8] was 0.25 µg/mL (≈ 0.715 µM) throughout.
Consider `COc1cc(-c2nc3ccc(C4=NCCCN4)cc3s2)ccc1OCc1c[nH]nn1.Cl`, for which the MIC in data set [1] was greater than 128 µg/mL; in data set [2], greater than 128 µg/mL; in data set [3] it was 32 µg/mL; in [4] it was 128 µg/mL.
In the case of `Cl.O=C(COc1ccc(-c2nc3ccc(C4=NCCCN4)cc3s2)cc1F)c1ccccc1`, the MIC in data set [1] was 128 µg/mL; in [2] it was 128 µg/mL; in [3], 4 µg/mL; in data set [4] it was 16 µg/mL; in data set [5] it was 32 µg/mL; in data set [6], 128 µg/mL. Besides, the MIC in data set [7] worked out at 32 µg/mL; in [8] it was 128 µg/mL. Also, the IC50 (usually the point on the concentration scale where inhibition reaches its midpoint) in [9] was greater than 100 µM. In addition, the ΔTm (as a rule, the change in melting temperature against a reference sample) in data set [10] worked out at 0 °C; in data set [11], 3.8 °C. In addition, the result in [12] and in data set [13] was Active.
In the case of `Cl.O=C(COc1ccc(-c2nc3ccc(C4=NCCCN4)cc3s2)cc1)c1ccccc1`, the MIC in [1] was 128 µg/mL; in data set [2] it was greater than 128 µg/mL; in [3] it was 8 µg/mL; in data set [4] it was 32 µg/mL. The log Ks in data set [14] turned out to be 5.3. For the same compound, in [15], the fold change (FC) turned out to be 4.9. The ΔTm stood at 0 °C in [10] and 3.1 °C in [11]. In addition, the result in [12] and in data set [13] was Active.
With `Cl.c1ccc(Cn2cc(COc3ccc(-c4nc5ccc(C6=NCCCN6)cc5s4)cc3)nn2)cc1`, the MIC turned out to be 128 µg/mL in data set [1], 128 µg/mL in data set [2], 4 µg/mL in data set [3] and 32 µg/mL in data set [4].
